Results gathered from unrelated publications.
Compare with care: the assays were run in different laboratories.
ART1: ART1 (Homo sapiens, UniProt P52961)
CA9: Carbonic anhydrase 9 (CA9, Homo sapiens, UniProt Q16790)
PADI4: Protein-arginine deiminase type-4 (PADI4, Homo sapiens, UniProt Q9UM07)
GUK1: GUK1 (Homo sapiens, UniProt Q16774)

Structure (SMILES) | target | observed | action | technique | notes | quantity | value
O=C(O)CCc1ccccc1 | Inward rectifier potassium channel 2 (KCNJ2, Homo sapiens, UniProt P63252) | binding |  | MST |  | Kd | 2110 µM
NC(=O)c1cccnc1 | ART1 | enzyme activity | inhibitor | fluorescence |  | Ki | 8300 µM
N#CSCc1cc(=O)oc2cc(O)ccc12 | CA9 | enzyme activity | inhibitor | stopped-flow |  | Ki | 0.0274 µM
Cc1ccc(-n2cc(CNC(=O)c3ccc(=O)oc3)nn2)cc1 | CA9 | enzyme activity | inhibitor | stopped-flow |  | Ki | 14.5 µM
N=C(CCl)NCCC[C@H](NC(=O)c1cnc2cc(Br)ccc2c1)C(=O)NCc1ccccc1 | PADI4 | enzyme activity | inhibitor | fluorescence | with preincubation | IC50 | 0.409 µM
O=C(OCc1cn(-c2ccc(Cl)cc2)nn1)c1ccc(=O)oc1 | CA9 | enzyme activity | inhibitor | stopped-flow |  | Ki | 21.9 µM
N#CSCCCCOc1ccc2c(-c3ccccc3)cc(=O)oc2c1 | CA9 | enzyme activity | inhibitor | stopped-flow |  | Ki | 0.258 µM
O=C(NCc1cn(-c2ccc([N+](=O)[O-])cc2)nn1)c1ccc(=O)oc1 | CA9 | enzyme activity | inhibitor | stopped-flow |  | Ki | 7.5 µM
CN(C)c1ccc2cc(C(=O)N[C@@H](CCCN=C(N)CCl)C(=O)NCc3ccccc3)ccc2c1 | PADI4 | enzyme activity | inhibitor | fluorescence | with preincubation | IC50 | 2.86 µM
Nc1ncnc2c1ncn2[C@@H]1O[C@H](COP(=O)(O)OP(=O)(O)OC[C@H]2OC(O)[C@H](O)[C@@H]2O)[C@@H](O)[C@H]1O (some centres unmarked) | ART1 | enzyme activity | inhibitor | fluorescence |  | Ki | 4900 µM
Nc1ncnc2c1ncn2[C@@H]1O[C@H](CO[P@](=O)(O)O[P@](=O)(O)O[P@@](=O)(O)S)[C@@H](O)[C@H]1O | GUK1 | binding |  | ITC |  | Kd | 40 µM
Cc1cc(C)nc(Nc2ccc(C(=O)N[C@@H](CCCNC(=N)CCl)C(=O)NCc3ccccc3)cn2)c1 | PADI4 | enzyme activity | inhibitor | fluorescence | with preincubation | IC50 | 1.02 µM
CC[C@H](C)[C@H](NC(=O)[C@H](CCC(=O)O)NC(=O)[C@H](CO)NC(=O)[C@@H](NC(=O)[C@@H](N)CO)C(C)C)C(=O)N[C@@H](CCC(N)=O)C(=O)N[C@@H](CC(C)C)C(=O)N[C@@H](CCSC)C(=O)N[C@@H](Cc1cnc[nH]1)C(=O)N[C@@H](CC(N)=O)C(=O)N[C@@H](CC(C)C)C(=O)NCC(=O)N[C@@H](CCCCN)C(=O)N[C@@H](Cc1cnc[nH]1)C(=O)N[C@@H](CC(C)C)C(=O)N[C@@H](CC(N)=O)C(=O)N[C@@H](CO)C(=O)N[C@@H](CCSC)C(=O)N[C@@H](CCC(=O)O)C(=O)N[C@@H](CCCNC(=N)N)C(=O)N[C@H](C(=O)N[C@@H](CCC(=O)O)C(=O)N[C@@H](Cc1c[nH]c2ccccc12)C(=O)N[C@@H](CC(C)C)C(=O)N[C@@H](CCCNC(=N)N)C(=O)N[C@@H](CCCCN)C(=O)N[C@@H](CCCCN)C(=O)N[C@@H](CC(C)C)C(=O)N[C@@H](CCC(N)=O)C(=O)N[C@@H](CC(=O)O)C(=O)N[C@H](C(=O)N[C@@H](Cc1cnc[nH]1)C(=O)N[C@@H](CC(N)=O)C(=O)N[C@@H](Cc1ccccc1)C(N)=O)C(C)C)C(C)C | Albumin (ALB, Bos taurus, UniProt P02769) | binding |  | BLI |  | Kd | 1.61 µM
Nc1nc2c(ncn2[C@@H]2O[C@H](COP(=O)(O)O)[C@@H](O)[C@H]2O)c(=O)[nH]1 | GUK1 | binding |  | ITC |  | Kd | 39 µM
